Screens: PubChem BioAssay, several laboratories
Hsp70 act – Hsp70 transcriptional activators, primary screen, cell-based, HeLa, Hsp70 promoter luciferase, luminescence, 10 µM; activation, % at 10 µM; AID 1203, 2008; HeLa Hsp70 promoter luciferase reporter; scaled: vehicle 0, proteasome-inhibitor control 100%; 0.04% of 200,000 active;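 active = activation above the mean across all tested compounds plus 3 SD, cutoff set per campaign, cut at about 5.5% in these data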;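 also: 100% = MG132 at 30 µM as the positive control and 0% = DMSO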
HKDC1 inhibitor – HKDC1 hexokinase inhibitors, primary screen, biochemical, fluorescence, uHTS; AID 493160, 2011; 0.16% of 340,000 active; Q2TB90; recombinant HKDC1, G6PDH/diaphorase resazurin coupled fluorescence; inhibition, % at 20 µM;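 active = inhibition above about 35% when tested at 20 µM, limit read from the data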;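 also: plate controls were DMSO wells with enzyme for no effect and DMSO wells lacking enzyme for full effect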
Target sequence (Q2TB90 whole entry, looked up): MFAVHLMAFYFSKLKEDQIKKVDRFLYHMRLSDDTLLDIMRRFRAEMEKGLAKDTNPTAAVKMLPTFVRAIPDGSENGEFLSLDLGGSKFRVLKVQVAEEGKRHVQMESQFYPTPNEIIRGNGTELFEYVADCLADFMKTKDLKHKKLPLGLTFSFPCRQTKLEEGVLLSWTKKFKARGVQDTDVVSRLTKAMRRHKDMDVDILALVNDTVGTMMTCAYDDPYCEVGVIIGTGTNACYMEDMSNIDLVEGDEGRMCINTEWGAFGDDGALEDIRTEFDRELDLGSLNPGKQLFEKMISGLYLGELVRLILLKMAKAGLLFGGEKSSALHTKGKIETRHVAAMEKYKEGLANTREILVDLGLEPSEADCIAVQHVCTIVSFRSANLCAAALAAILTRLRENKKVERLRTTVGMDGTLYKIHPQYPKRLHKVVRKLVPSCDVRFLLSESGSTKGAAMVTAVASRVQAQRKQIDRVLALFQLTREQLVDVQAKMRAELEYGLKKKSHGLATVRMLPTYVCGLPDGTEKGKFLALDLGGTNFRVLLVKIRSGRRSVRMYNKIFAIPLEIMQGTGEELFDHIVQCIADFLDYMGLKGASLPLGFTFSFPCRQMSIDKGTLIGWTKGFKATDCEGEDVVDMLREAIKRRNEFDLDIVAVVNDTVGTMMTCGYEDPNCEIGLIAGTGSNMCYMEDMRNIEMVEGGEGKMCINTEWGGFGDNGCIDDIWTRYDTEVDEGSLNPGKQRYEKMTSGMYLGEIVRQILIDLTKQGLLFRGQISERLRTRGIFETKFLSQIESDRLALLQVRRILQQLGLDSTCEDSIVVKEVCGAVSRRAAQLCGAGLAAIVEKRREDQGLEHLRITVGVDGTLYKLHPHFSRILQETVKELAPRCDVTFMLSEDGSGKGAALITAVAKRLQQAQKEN
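Material – in-house recombinant HK5 (HKDC1) enzyme · Quantity – HKDC1 at 5 µg/mL · Buffer or medium – pH 8.0 Tris buffer with 10 mM MgCl2 · Reagent – glucose with 1 mM ATP · Dosing – single 20 µM dose · Times – reaction time 90 min, room temperature, protected from light · Technique – resorufin fluorescence at 613 nm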
HSF-1 act – HSF-1 activators, primary screen, NIH3T3-HGL cells, MG132 stress, luminescence, single point; NIH3T3-HGL HSF-1 luciferase reporter, 8 h; 100% = twice DMSO control signal; activation, % at 9 µM; 1.7% of 300,000 active; AID 504408, 2011;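 active = mean replicate activation of at least 50% with a set share of replicates each reaching 50%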;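 also: 0% = median of the neutral control wells and 100% = twice that signal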
HSF1 inhib – HSF1 inhibitors in luciferase reporter cells, primary screen, cell-based, NIH3T3, luminescence. NIH3T3-HGL HSE-luciferase, MG132-induced, luminescence 8 h; hits give low values. activity change, negative = inhibition, % at 7.5 µM (by protocol). 0.77% of 300,000 active;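 active = more than half of replicate wells show activity change below -50%, luminescence cut by over half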;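 also: luciferase reports HSF-1 transcriptional activity via heat shock element; 0% = median of DMSO wells and -100% = zero luminescence signal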
HSP90 inh – HSP90 inhibitors, primary screen, cell lysate, luminescence; Rabbit reticulocyte lysate, luciferase refolding luminescence, 3 h; inhibition, % at 5.6 µM; Heat shock protein HSP 90 (rabbit reticulocyte lysate; luciferase refolding); 0.91% of 290,000 active; AID 1789, 2009;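 active = inhibition above the screen-wide mean plus 3 SD, computed separately per campaign, cut at about 16% in these data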;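 also: 0% = DMSO wells and 100% = 60 µM geldanamycin wells; inhibitors lower the luminescence because luciferase stays unfolded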
TbHK1 inh – Trypanosoma brucei hexokinase 1 inhibitors, primary screen, biochemical, G6PDH-coupled NADH absorbance, MLSCN library; hexokinase 1 [Trypanosoma brucei]; recombinant TbHK1, G6PDH-coupled NADH A340; inhibition, % at 10 µM; 0.11% of 220,000 active;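 active = inhibition of 50% or more in the single-dose primary screen; inactive = inhibition below 50%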
Starred values were filed as active, the others as inactive; / = no result given. This is a sample that favours compounds with a hit; in the whole collection about 3.1% have one here.

SMILES	Hsp70 act	HKDC1 inhibitor	HSF-1 act	HSF1 inhib	HSP90 inh	TbHK1 inh
Cc1onc(-c2ccccc2)c1C(=O)N=C(N)c1ccc(C(F)(F)F)cc1	/	-6	82*	40	3	-20
Cc1ccc2oc(C(=O)N3CCC(C(N)=O)(N4CCCCC4)CC3)c(C)c2c1	/	-4	-82	-76*	-2	/
Cc1cc2cc3c(cc2nc1SCC(=O)N1c2ccccc2CC1C)OCO3 (centres undefined)	0	1	14	-1	17*	-10
c1ccc(-c2nc3c(ccc4ccccc43)[nH]2)nc1	1	15	58*	33	-3	-31
CN(C)c1ccc2c(c1)Sc1cc(N(C)C)ccc1N2C(=O)c1ccccc1	/	8	10	2	7	-18
COc1ccc(C(=O)COC(=O)CCN2C(=O)C3C4CC(C(Br)C4Br)C3C2=O)cc1 (centres undefined)	0	2	-71	-62*	-2	2
CC1(C2CC2)NC(=O)N(CC(=O)NCC(=O)Nc2ccc(F)c(F)c2F)C1=O (centres undefined)	/	-7	/	/	/	/
O=C(O)c1csc(N/N=C/c2ccc(Br)cc2)n1	0	-4	81*	39	16	-9
C1=C(c2ccccc2)Nc2ncnn2C1c1ccccc1 (centres undefined)	/	-4	0	4	/	/
CC(Oc1cccc(Cl)c1)C(=O)Nc1cc(Cl)ccc1N1CCOCC1 (centres undefined)	/	0	11	14	/	/
Cn1c(-c2nonc2N)nc2ccccc21	/	5	-79	-74*	-4	/
CCOc1ccccc1CNCCNC(=O)c1nonc1N	/	-8	1	0	16*	-5
CCOc1cc(/C=C2\C(=O)N(Cc3ccc(C)cc3)C(C)=C2C(=O)OC)ccc1O	0	22	77*	53	3	-7
CCOc1ccc(N=C(C)C2=C(O)c3ccccc3C2=O)cc1	/	-2	63*	27	-3	-17
C/C(=N/NC(=O)c1ccc2c(c1)OCCO2)c1ccc([N+](=O)[O-])cc1	/	-4	-65	-67*	-4	-28
O=C(c1ccc(Cl)c(S(=O)(=O)NCc2cccnc2)c1)N1CCCC1	/	-6	/	/	/	/
COc1ccc(/C=C/C(=O)NC(=S)NCCc2ccc(OC)c(OC)c2)cc1	0	17	-67	-61*	-1	-13
COc1ccc2[nH]cc(CCNC(=O)c3ccco3)c2c1	/	-2	/	/	/	/
c1coc(-c2nc(-c3ccco3)c(-c3ccco3)nc2-c2ccco2)c1	1	68*	2	0	3	-6
CC1CCCCN1C(=O)CN1C(=O)c2ccccc2S1(=O)=O (centres undefined)	/	1	-2	-1	/	/
CCOc1cc(C(c2c(C)[nH][nH]c2=O)c2c(C)[nH][nH]c2=O)ccc1OC(=O)c1cccc([N+](=O)[O-])c1	0	-2	-5	5	9	-3
COc1ccc(NC(=O)CN(C)C(=O)c2ccc(N3CCCCCC3)c([N+](=O)[O-])c2)cc1	/	3	67*	23	/	/
COCCCNS(=O)(=O)c1cc2c3c(c1)C(C)C(=O)N3CCC2 (centres undefined)	/	1	10	-3	-4	/
CCc1nc2ccccc2c(=O)n1/N=C/c1ccc(Cl)cc1	/	-3	-8	-12	/	/
CC(=O)Nc1cccc(C(=O)OCC(=O)c2ccccc2Cl)c1	0	-3	85*	39	-3	5
SMILES	Hsp70 act	HKDC1 inhibitor	HSF-1 act	HSF1 inhib	HSP90 inh	TbHK1 inh
COc1ccc(Cl)cc1C(=O)O/N=C(\N)c1ccccn1	/	-5	42	15	1	/
O=C(N/N=C/c1cccnc1)c1ccc2c(c1)OCCO2	0	-13	-73	-63*	2	-2
O=C(Nc1cccc(Cl)c1Cl)c1snnc1-c1ccccc1	0	-2	-89	-86*	2	1
CC(C)(CO)CNC(=O)CCc1nnc(C2(c3ccc(Cl)cc3)CCC2)o1	0	-10	16	-2	2	2
Fc1ccccc1CSc1nnc(-c2cccs2)o1	0	-4	67*	42	0	1
O=C(CCl)c1ccc2c(c1)CCN2C(=O)C1CCCCC1	0	27	71*	52	-1	-11
Cc1ccccc1NC(=O)NC1(C(=O)N2CCN(C)CC2)CCCCC1	/	-7	-24	-1	-7	/
CCCS(=O)(=O)c1nc(S(=O)(=O)c2ccc(C)cc2)c(N2CCN(CCO)CC2)s1	/	-8	-7	-4	3	/
CC(=O)Nc1ccc(S(=O)(=O)NC2(C(F)(F)F)NC(=O)N(c3ccc(C)cc3)C2=O)cc1 (centres undefined)	/	-6	-11	1	0	/
O=C(Cc1cc2ccccc2o1)NCc1ccc(F)cc1	/	-3	16	-3	0	/
CN1CCc2c(sc(/N=C/c3cc(Cl)ccc3O)c2C#N)C1	/	3	-60	-52*	16	-18
CCOc1ccc2nc(SCc3ccc(OC)cc3)sc2c1	0	5	12	14	-1	-1
Clc1cccc(-c2ccc(C3Nc4cccc5cccc(c45)N3)o2)c1	/	9	/	/	/	/
Cc1ccc(C2=N/C(=C\N3CCCCC3)C(=O)O2)cc1	0	-2	63*	21	3	-49
CCOC(=O)[C@@H]1[C@H]2COc3ccc(Br)cc3[C@H]2N2C(=O)N(c3ccc(C)cc3)C(=O)[C@]12C	/	0	7	5	5	/
O=C1c2ccccc2C(=O)N1N(c1ccccc1)c1ccccc1	/	-1	/	/	/	/
COc1cccc(NC2SC(=O)N(c3ccccc3)C2=O)c1 (centres undefined)	0	-6	59*	35	-1	5
CN1CCc2c(sc3c2C(=O)NC(c2ccc(-c4ccc(Cl)cc4)o2)N3)C1 (centres undefined)	/	1	-90	-86*	3	-29
COc1cc(CCC(=O)OCn2nnc3ccccc3c2=O)cc(OC)c1OC	0	-2	-84	-81*	3	-3
N/C(=N\N=C\c1cccc(O)c1)c1nonc1N	0	3	49	16	29*	-33
